Measurements reported in ChEMBL document CHEMBL2093137, “WHO-TDR NTD Screening”.
Converted amounts (≈) assume the structure as drawn.

Key:
Schistosoma mansoni = experiment: WHO-TDR: Schistosomiasis; type: functional; design: concentration or dose not given beside the values
Summary of the method: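 Percent inhibition and IC50 describe activity against whole Schistosoma mansoni worms of the Puerto Rican strain, tested as larvae and/or adults. The compounds screened were a diverse set of 10,000 from Life Chemicals, filtered for drug-likeness and reactive groups. Testing followed previously published standard procedures, with a reference drug as positive control.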

Plasmodium falciparum K1 = experiment: WHO-TDR: Malaria; type: functional, organism-based, Homo sapiens; settings: Erythrocyte
Summary of the method: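 Values are IC50 figures for antiplasmodial potency. They come from a whole-organism screen of 10,000 diverse Life Chemicals compounds against Plasmodium falciparum K1 growing inside human red blood cells, run by previously published standard procedures.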

Brugia malayi = experiment: WHO-TDR: Lymphatic Filariasis; type: functional; design: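 tested at 10 µM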
Summary of the method: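 The screening set was a 10,000-compound diverse library from Life Chemicals, filtered for drug-likeness and for reactive groups. It was run against Brugia malayi microfilariae as whole organisms, using previously published standard procedures. Reference drugs acted as positive controls, and activity is reported both as percent inhibition and as IC50.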

Trypanosoma cruzi = experiment: WHO-TDR: Chagas disease; type: functional, organism-based, Homo sapiens; settings: MRC5
Summary of the method: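 Each IC50 reflects antiparasitic potency against intracellular amastigotes of Trypanosoma cruzi Tulahuen CL2 beta-galactosidase strain. These were cultured in MRC-5SV2 human lung fibroblasts and exposed to a 10,000-compound diverse Life Chemicals library screened according to published standard procedures with a reference drug as positive control.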

[1] = WHO-TDR: Cytotoxicity; type: toxicity, cell-based; settings: human, MRC5 cells
Onchocerca ochengi = experiment: WHO-TDR: Onchocerciasis; type: functional; design: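 at 12.5 µM on microfilariae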
Summary of the method: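 Percent inhibition and IC50 describe activity against microfilariae of Onchocerca ochengi or Onchocerca lienalis, used as animal-pathogen substitutes for the human parasite. The compounds tested made up a 10,000-member diverse library from Life Chemicals.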

Leishmania infantum = experiment: WHO-TDR: Leishmaniasis; type: functional, organism-based, Mus musculus; settings: Macrophage
Summary of the method: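 Values are IC50 figures for antiparasitic potency. They come from a whole-organism screen of a 10,000-compound diverse Life Chemicals library against Leishmania infantum MHOM/MA(BE)/67 amastigotes inside murine peritoneal macrophage host cells.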

[2] = tested on: Trypanosoma brucei brucei; experiment: WHO-TDR: Human African Trypanosomiasis (HAT); type: functional, organism-based; settings: Squib-427
Summary of the method: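 Values are IC50 figures for antiparasitic potency. They come from a whole-organism screen of 10,000 diverse Life Chemicals compounds against bloodstream-form Trypanosoma brucei (Squib 427 strain).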

Row | SMILES | % Inhibition (Schistosoma mansoni) | IC50 (Plasmodium falciparum K1) | % Inhibition (Brugia malayi) | IC50 (Trypanosoma cruzi) | IC50 [1] | % Inhibition (Onchocerca ochengi) | IC50 (Leishmania infantum) | IC50 [2]
1 | O=S(=O)(CCCOc1ccc2c(c1)OCO2)NC1CCN(Cc2ccccc2)CC1 | 16.7% | > 13 µg/mL | 0% | 13 µg/mL (≈ 30 µM) | > 13 µg/mL | 100% | > 13 µg/mL | 8.57 µg/mL (≈ 19.8 µM)
2 | O=S(=O)(CCCOc1ccc2c(c1)OCO2)NCCc1c[nH]c2ccccc12 | 0% | > 12.1 µg/mL | 0% | 3.12 µg/mL (≈ 7.74 µM) | > 12.1 µg/mL | 100% | > 12.1 µg/mL | > 12.1 µg/mL
3 | O=S(=O)(CCCOc1ccc(F)cc1)NCc1ccccc1Cl | 0% | > 10.7 µg/mL | 0% | 7.84 µg/mL (≈ 21.9 µM) | > 10.7 µg/mL | 100% | > 10.7 µg/mL | > 10.7 µg/mL
4 | O=S(=O)(CCCOc1ccc(F)cc1)NCCCc1ccccc1 | 0% | > 10.5 µg/mL | 0% | > 10.5 µg/mL | 10.5 µg/mL (≈ 30 µM) | 100% | > 10.5 µg/mL | > 10.5 µg/mL
5 | O=S(=O)(CCCOc1ccc(F)cc1)N1CCc2ccccc21 | 0% | > 10.1 µg/mL | 0% | 3.09 µg/mL (≈ 9.2 µM) | > 10.1 µg/mL | 100% | > 10.1 µg/mL | 3.22 µg/mL (≈ 9.6 µM)
6 | O=S(=O)(CCCOc1ccc(F)cc1)NCc1c(F)cccc1F | 0% | > 10.8 µg/mL | 0% | 5.73 µg/mL (≈ 16 µM) | > 10.8 µg/mL | 50% | 0.349 µg/mL (≈ 0.971 µM) | > 10.8 µg/mL
7 | O=S(=O)(CCCOc1ccc(F)cc1)NC1CCN(Cc2ccccc2)CC1 | 50% | > 12.2 µg/mL | 0% | > 12.2 µg/mL | > 12.2 µg/mL | 100% | > 12.2 µg/mL | 3.86 µg/mL (≈ 9.49 µM)
8 | O=C(CCCn1nc(-c2ccccc2)ccc1=O)N1CCN(c2ccccc2F)CC1 | 25% | > 12.6 µg/mL | 0% | 3.81 µg/mL (≈ 9.07 µM) | > 12.6 µg/mL | 100% | > 12.6 µg/mL | 4.04 µg/mL (≈ 9.6 µM)
9 | NC(=O)c1ccc(NC(=O)CCCn2nc(-c3ccc(Cl)cc3)ccc2=O)cc1 | 16.7% | > 12.3 µg/mL | 0% | > 12.3 µg/mL | > 12.3 µg/mL | 100% | > 12.3 µg/mL | > 12.3 µg/mL
10 | O=C(CCCn1nc(-c2ccc(F)cc2)ccc1=O)Nc1ccc(C(F)(F)F)cc1 | 0% | > 12.6 µg/mL | 0% | > 12.6 µg/mL | > 12.6 µg/mL | 100% | > 12.6 µg/mL | > 12.6 µg/mL
11 | CCOc1ccc(-c2ccc(=O)n(CCCC(=O)Nc3ccccc3SC)n2)cc1 | 0% | > 12.7 µg/mL | 0% | 8.92 µg/mL (≈ 21.1 µM) | > 12.7 µg/mL | 100% | > 12.7 µg/mL | > 12.7 µg/mL
12 | COc1ccc2nc(-c3ccc(OC)c(NC(=O)c4c(F)cccc4Cl)c3)cn2n1 | 0% | > 12.8 µg/mL | 0% | > 12.8 µg/mL | > 12.8 µg/mL | 0% | 0.415 µg/mL (≈ 0.972 µM) | > 12.8 µg/mL
13 | CCC(C(=O)Nc1cc(-c2cn3nc(OC)ccc3n2)ccc1Cl)c1ccccc1 (centres undefined) | 0% | > 12.6 µg/mL | 0% | 8.38 µg/mL (≈ 19.9 µM) | > 12.6 µg/mL | 100% | > 12.6 µg/mL | > 12.6 µg/mL
